Measured values taken from ChEMBL document CHEMBL1667822, “Selective antagonists of mouse trace amine-associated receptor 1 (mTAAR1): discovery of EPPTB (RO5212773)” (Bioorg Med Chem Lett, 2011).

Experiments:
[1] = target: Trace amine-associated receptor 1 (Rattus norvegicus, UniProt Q923Y9); assay: Inhibition of rat TAAR1
In short: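 In vitro cAMP functional assay with antagonism read as reversal of the response to the endogenous agonist beta-PEA. Efficacy was scaled so that 100% equals 0% minimum stimulation. Residual beta-PEA stimulation was taken at the highest test-compound concentration. Values are means of at least two independent experiments, with duplicates typically within a twofold margin.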

[2] = target: Trace amine-associated receptor 1 (Mus musculus, UniProt Q923Y8); assay: Antagonist activity at mouse TAAR1 assessed as reversal of endogenous beta-PEA effect; format: functional
In short: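 Mouse TAAR1 antagonist dose–response run as an in vitro cAMP functional assay. Efficacy is the reversal of the effect of the endogenous agonist β-PEA, with 100% efficacy defined as 0% min% stim. Values are averages of at least two independent experiments.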

[3] = target: Trace amine-associated receptor 1 (Mus musculus) (UniProt Q923Y8); assay: Antagonist activity at mouse TAAR1 assessed as residual stimulation by in vitro cAMP functional assay relative to control; parameters: concentration or dose not given beside the values
In short: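 Mouse TAAR1 in vitro cAMP functional assay using the endogenous agonist β-PEA. The read-out is the residual β-PEA stimulation remaining at the maximum test-compound concentration. Values are averages of at least two independent experiments.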

[4] = Intrinsic clearance in mouse liver microsomes measured per mg of protein; format: ADME, Microsome
In short: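 Intrinsic clearance from in vitro incubation of compound with mouse liver microsomes, expressed per mg microsomal protein.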

[5] = Cmax in mouse at 5 mg/kg, ip; format: ADME, organism-based; parameters: dose 5 mg/kg, route intraperitoneal; conditions: in vivo
In short: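 Single-dose pharmacokinetics in mice comparing parenteral routes: intravenous at 2.5 mg/kg and intraperitoneal at 5 mg/kg. Plasma concentrations were followed over time. Bioavailability was derived for the ip route, and Cmax was taken from the ip plasma profile.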

[6] = Volume of distribution at steady state in mouse at 2.5 mg/kg, iv; format: ADME, organism-based; parameters: dose 2.5 mg/kg, route intravenous; conditions: in vivo, read-out: Vdss
In short: (§1)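 Single-dose pharmacokinetics in mice with parenteral dosing, either 2.5 mg/kg iv or 5 mg/kg ip. Drug levels were measured in plasma, with brain exposure taken as the brain/plasma concentration ratio.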

[7] = Ratio of drug level in brain to plasma in mouse at 2.5 mg/kg, iv; format: ADME, organism-based; parameters: dose 2.5 mg/kg, route intravenous; conditions: read-out: BPR; in short: as §1
[8] = target: Mu-type opioid receptor (Homo sapiens) (UniProt P35372); assay: Displacement of [3H]DAMGO from human recombinant mu opioid receptor expressed in HEK293 cells; format: cell-based; conditions: concentration not given here
[9] = test system: CHO; assay: Displacement of [3H]DADLE from human recombinant delta 2 opioid receptor expressed in CHO cells; format: cell-based; conditions: dose or concentration not given here
[10] = target: Neurotensin receptor type 1 (Homo sapiens) (UniProt P30989); assay: Displacement of [125I]Tyr3-neurotensin from human recombinant NT1 receptor expressed in H recombinant CHO cells; format: cell-based; conditions: concentration not given here
Sequence of Neurotensin receptor type 1 (Homo sapiens) (P30989 whole entry): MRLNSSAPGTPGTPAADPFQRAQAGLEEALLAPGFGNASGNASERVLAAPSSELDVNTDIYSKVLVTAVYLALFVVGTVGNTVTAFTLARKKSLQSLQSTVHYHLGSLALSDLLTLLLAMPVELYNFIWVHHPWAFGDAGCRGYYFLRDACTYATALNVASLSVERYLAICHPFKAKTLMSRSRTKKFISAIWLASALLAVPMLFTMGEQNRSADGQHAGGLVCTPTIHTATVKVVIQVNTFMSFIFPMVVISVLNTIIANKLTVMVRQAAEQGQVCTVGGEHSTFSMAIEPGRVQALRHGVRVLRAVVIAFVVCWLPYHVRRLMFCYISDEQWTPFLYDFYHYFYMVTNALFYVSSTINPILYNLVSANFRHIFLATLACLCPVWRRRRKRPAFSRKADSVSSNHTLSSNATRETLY

[11] = target: Neuropeptide Y receptor type 1 (Homo sapiens) (UniProt P25929); assay: Displacement of [125I]peptide YY from human recombinant Y1 receptor expressed in […] cell; conditions: concentration not given here
Sequence of Neuropeptide Y receptor type 1 (Homo sapiens) (P25929 whole entry): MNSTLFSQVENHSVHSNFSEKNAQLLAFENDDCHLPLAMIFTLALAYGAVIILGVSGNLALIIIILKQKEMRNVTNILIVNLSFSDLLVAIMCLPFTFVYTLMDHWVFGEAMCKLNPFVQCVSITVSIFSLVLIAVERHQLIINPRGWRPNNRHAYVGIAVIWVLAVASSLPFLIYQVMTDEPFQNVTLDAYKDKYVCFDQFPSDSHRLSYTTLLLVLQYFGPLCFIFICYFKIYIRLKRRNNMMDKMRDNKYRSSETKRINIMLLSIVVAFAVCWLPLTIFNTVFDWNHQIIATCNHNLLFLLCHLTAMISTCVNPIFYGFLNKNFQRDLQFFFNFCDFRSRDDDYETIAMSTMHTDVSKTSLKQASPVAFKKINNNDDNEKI

[12] = target: Muscarinic acetylcholine receptor M2 (Homo sapiens) (UniProt P08172); assay: Displacement of [3H]AF-DX 384 from human recombinant muscarinic M2 receptor expressed in CHO cells; format: cell-based; conditions: concentration not given here
Sequence of Muscarinic acetylcholine receptor M2 (Homo sapiens) (P08172 whole entry): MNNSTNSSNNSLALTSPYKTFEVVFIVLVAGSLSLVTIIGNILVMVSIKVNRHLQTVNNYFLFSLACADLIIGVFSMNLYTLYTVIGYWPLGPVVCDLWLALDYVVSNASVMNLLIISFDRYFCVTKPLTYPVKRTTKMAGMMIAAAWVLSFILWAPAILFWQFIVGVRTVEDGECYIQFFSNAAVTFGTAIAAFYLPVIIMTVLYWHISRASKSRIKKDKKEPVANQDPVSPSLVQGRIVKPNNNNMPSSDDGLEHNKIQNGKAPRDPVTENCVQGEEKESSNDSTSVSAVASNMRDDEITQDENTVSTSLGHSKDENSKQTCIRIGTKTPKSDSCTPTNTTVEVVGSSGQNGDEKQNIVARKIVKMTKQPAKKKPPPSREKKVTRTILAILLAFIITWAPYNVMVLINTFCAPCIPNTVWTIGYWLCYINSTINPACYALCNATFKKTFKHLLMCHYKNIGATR

[13] = target: Muscarinic acetylcholine receptor M1 (Homo sapiens) (UniProt P11229); assay: Displacement of [3H]pirenzepine from human recombinant muscarinic M1 receptor expressed in CHO cells; format: cell-based; conditions: concentration not given here
Sequence of Muscarinic acetylcholine receptor M1 (Homo sapiens) (P11229 whole entry): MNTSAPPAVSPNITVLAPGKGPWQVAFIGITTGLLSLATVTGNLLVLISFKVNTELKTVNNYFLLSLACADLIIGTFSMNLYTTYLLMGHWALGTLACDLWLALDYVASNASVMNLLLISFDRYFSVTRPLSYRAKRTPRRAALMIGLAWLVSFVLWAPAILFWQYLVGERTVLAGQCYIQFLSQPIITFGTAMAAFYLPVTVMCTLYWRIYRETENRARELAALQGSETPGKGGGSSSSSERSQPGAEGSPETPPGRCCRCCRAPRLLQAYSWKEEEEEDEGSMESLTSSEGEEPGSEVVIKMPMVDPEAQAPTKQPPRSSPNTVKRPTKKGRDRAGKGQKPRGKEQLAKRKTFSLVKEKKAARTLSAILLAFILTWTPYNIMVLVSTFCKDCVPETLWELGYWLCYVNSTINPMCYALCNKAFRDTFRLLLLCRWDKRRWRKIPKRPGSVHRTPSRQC

[14] = target: monoamine oxidase-B (MAO-B) (Rattus norvegicus, UniProt P19643); assay: Inhibition of rat monoamine oxidase-B at 10 uM
Sequence of monoamine oxidase-B (MAO-B) (P19643 whole entry): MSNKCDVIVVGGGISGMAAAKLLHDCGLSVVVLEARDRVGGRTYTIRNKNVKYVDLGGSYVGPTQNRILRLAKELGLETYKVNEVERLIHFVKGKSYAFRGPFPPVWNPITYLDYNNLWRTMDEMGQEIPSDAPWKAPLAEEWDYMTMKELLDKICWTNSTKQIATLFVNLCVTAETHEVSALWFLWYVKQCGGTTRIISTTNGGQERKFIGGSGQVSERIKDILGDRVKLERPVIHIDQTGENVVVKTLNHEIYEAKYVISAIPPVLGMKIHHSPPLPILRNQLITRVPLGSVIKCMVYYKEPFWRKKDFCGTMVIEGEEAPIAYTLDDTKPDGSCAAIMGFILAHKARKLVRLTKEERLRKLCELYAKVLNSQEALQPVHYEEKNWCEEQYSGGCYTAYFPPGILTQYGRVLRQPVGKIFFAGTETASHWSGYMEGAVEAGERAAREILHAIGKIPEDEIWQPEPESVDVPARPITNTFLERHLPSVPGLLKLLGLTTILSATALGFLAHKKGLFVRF

[15] = target: Melatonin receptor type 1A (Homo sapiens) (UniProt P48039); assay: Displacement of [125I]2-iodomelatonin from human recombinant MT1 receptor expressed in CHO cells; format: cell-based; conditions: concentration not given here
Sequence of Melatonin receptor type 1A (Homo sapiens) (P48039 whole entry): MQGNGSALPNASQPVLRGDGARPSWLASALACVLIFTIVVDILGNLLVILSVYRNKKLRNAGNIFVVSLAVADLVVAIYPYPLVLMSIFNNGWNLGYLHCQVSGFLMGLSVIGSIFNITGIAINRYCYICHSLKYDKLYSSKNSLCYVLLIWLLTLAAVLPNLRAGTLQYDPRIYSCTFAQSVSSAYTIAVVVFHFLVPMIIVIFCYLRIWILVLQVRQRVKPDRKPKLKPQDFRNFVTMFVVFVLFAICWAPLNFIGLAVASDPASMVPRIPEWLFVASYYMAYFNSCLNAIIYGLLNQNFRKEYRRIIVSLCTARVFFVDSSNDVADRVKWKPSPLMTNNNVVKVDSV

[16] = target: Melanocortin receptor 4 (Homo sapiens) (UniProt P32245); assay: Displacement of [125I]NDP-a-MSH from human recombinant MC4 receptor expressed in CHO cells; format: cell-based; conditions: concentration not given here
[17] = target: Histamine H1 receptor (Homo sapiens) (UniProt P35367); assay: Displacement of [3H]pyrilamine from human recombinant histamine H1 receptor expressed in HEK293 cells; format: cell-based; conditions: concentration not given here
[18] = target: C-C chemokine receptor type 1 (Homo sapiens) (UniProt P32246); assay: Displacement of [125I]MIP-1a from human recombinant CCR1 receptor expressed in HEK293 cells; format: cell-based; conditions: concentration not given here
Sequence of C-C chemokine receptor type 1 (Homo sapiens) (P32246 whole entry): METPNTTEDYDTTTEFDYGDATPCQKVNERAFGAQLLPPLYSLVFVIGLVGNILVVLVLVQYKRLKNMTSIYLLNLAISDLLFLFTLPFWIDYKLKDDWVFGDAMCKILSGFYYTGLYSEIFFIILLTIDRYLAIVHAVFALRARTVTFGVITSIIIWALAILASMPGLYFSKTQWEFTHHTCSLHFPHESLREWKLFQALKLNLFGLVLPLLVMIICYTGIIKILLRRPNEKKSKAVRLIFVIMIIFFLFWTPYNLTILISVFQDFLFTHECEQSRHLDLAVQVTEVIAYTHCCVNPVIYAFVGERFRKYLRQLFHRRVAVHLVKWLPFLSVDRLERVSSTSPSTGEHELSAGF

[19] = species on record: Rattus norvegicus; assay: Displacement of [3H]GABA from GABA receptor in rat cerebral cortex; format: tissue-based; conditions: concentration not given here
[20] = target: Cholecystokinin receptor type A (Homo sapiens) (UniProt P32238); assay: Inhibition of human cholecystokinin 1 receptor at 10 uM
[21] = target: Cannabinoid receptor 1 (Homo sapiens) (UniProt P21554); assay: Inhibition of human cannabinoid CB1 receptor at 10 uM
Sequence of Cannabinoid receptor 1 (Homo sapiens) (P21554 whole entry): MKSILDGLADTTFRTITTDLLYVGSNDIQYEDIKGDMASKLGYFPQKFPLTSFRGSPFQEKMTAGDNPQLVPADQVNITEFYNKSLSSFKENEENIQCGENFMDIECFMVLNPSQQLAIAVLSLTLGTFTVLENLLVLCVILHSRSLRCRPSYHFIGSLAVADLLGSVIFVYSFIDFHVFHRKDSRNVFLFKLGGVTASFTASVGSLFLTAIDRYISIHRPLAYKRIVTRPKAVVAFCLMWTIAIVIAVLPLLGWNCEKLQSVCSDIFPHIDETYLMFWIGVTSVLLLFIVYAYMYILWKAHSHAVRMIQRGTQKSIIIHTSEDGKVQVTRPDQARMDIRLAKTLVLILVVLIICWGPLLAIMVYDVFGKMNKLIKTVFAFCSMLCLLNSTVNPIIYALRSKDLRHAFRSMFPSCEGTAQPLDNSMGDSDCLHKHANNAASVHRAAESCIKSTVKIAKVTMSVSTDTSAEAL

[22] = target: B2 bradykinin receptor (Homo sapiens) (UniProt P30411); assay: Displacement of [3H]bradykinin from human recombinant bradykinin B2 receptor expressed in CHO cells; format: cell-based; conditions: concentration not given here
[23] = target: Beta-1 adrenergic receptor (Homo sapiens) (UniProt P08588); assay: Displacement of [3H](-)CGP 12177 from human recombinant beta1 receptor expressed in HEK293 cells; format: cell-based; conditions: concentration not given here
[24] = target: Adrenergic receptor alpha-2 (Rattus norvegicus) (UniProt P22086+P19328+P22909); assay: Displacement of [3H]RX8210 from alpha2 receptor in rat cerebral cortex; format: tissue-based; conditions: concentration not given here
[25] = target: Adrenergic receptor alpha-1 (Rattus norvegicus) (UniProt P15823+P23944+P43140); assay: Displacement of [3H]prazosine from alpha1 receptor in rat cerebral cortex; format: tissue-based; conditions: concentration not given here
[26] = target: Adenosine receptor A3 (Homo sapiens) (UniProt P0DMS8); assay: Displacement of [3H]AB-MECA from human recombinant A3 receptor expressed in HEK293 cells; format: cell-based; conditions: concentration not given here
[27] = target: 5-hydroxytryptamine receptor 1B (Rattus norvegicus) (UniProt P28564); assay: Displacement of [125I]CYP from 5HT1B receptor expressed in rat cerebral cortex; format: tissue-based; conditions: concentration not given here
[28] = target: 5-hydroxytryptamine receptor 2A (Homo sapiens) (UniProt P28223); assay: Displacement of [3H]Ketanserin from human recombinant 5HT2A receptor expressed in HEK293 cells; format: cell-based; conditions: concentration not given here
Sequence of 5-hydroxytryptamine receptor 2A (Homo sapiens) (P28223 whole entry): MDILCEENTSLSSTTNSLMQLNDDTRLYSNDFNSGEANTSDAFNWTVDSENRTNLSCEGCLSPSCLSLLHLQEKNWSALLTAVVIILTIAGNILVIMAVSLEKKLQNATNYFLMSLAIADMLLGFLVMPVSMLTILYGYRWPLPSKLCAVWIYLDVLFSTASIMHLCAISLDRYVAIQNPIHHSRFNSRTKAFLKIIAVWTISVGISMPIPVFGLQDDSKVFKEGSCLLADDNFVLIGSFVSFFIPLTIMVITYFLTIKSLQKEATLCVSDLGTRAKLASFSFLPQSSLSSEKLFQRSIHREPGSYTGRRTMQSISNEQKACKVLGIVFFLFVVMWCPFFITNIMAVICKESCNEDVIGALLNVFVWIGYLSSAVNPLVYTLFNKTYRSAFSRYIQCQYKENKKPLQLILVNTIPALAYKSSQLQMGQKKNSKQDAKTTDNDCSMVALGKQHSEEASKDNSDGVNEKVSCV

[29] = target: 5-hydroxytryptamine receptor 6 (Homo sapiens) (UniProt P50406); assay: Displacement of [3H]LSD from human recombinant 5HT6 receptor expressed in CHO cells; format: cell-based; conditions: concentration not given here
[30] = target: 5-hydroxytryptamine receptor 7 (Homo sapiens) (UniProt P34969); assay: Displacement of [3H]LSD from human recombinant 5HT7 receptor expressed in CHO cells; format: cell-based; conditions: concentration not given here
Sequence of 5-hydroxytryptamine receptor 7 (Homo sapiens) (P34969 whole entry): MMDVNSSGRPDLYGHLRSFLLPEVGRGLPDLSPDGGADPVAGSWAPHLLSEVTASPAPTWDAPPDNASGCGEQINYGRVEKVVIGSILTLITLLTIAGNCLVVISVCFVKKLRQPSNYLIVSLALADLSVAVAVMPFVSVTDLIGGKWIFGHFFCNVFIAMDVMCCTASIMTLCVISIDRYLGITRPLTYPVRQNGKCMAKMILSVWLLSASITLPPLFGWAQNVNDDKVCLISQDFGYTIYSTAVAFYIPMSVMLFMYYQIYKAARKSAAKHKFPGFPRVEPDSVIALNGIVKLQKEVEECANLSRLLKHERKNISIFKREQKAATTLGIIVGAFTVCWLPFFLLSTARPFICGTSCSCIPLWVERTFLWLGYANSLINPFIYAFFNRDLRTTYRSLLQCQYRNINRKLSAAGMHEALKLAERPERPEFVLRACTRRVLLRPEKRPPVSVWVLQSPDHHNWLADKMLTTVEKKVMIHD

[31] = target: Somatostatin receptor (Mus musculus) (UniProt P30935+O08858+P30875+P30873+P49660); assay: Inhibition of mouse somatostatin receptor at 10 uM; format: protein assay
[32] = species on record: Rattus norvegicus; assay: Inhibition of rat ca2+ channel verapamil site at 10 uM
[33] = species on record: Rattus norvegicus; assay: Displacement of [125I]a-dendrotoxin from K+V channel in rat cerebral cortex; format: tissue-based; conditions: concentration not given here
[34] = target: Small conductance calcium-activated potassium channel protein 1 (Rattus norvegicus) (UniProt P70606); assay: Displacement of [125I]apamin from SK+Ca channel in rat cerebral cortex; format: tissue-based; conditions: concentration not given here
[35] = species on record: Rattus norvegicus; assay: Inhibition of rat GABA chloride channel at 10 uM
[36] = target: Sodium-dependent serotonin transporter (Homo sapiens) (UniProt P31645); assay: Inhibition of human serotonin transporter at 10 uM

Sequence of Trace amine-associated receptor 1 (Rattus norvegicus, UniProt Q923Y9) (Q923Y9 whole entry): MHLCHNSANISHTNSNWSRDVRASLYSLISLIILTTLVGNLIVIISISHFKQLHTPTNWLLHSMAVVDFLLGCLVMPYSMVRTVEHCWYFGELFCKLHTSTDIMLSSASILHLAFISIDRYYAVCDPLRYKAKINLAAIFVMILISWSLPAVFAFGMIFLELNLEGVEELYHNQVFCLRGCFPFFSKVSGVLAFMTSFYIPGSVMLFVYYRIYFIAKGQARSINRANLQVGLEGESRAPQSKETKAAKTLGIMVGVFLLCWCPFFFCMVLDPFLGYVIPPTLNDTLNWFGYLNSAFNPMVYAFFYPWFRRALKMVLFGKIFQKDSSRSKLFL

For CCOc1cccc(NC(=O)c2ccc(N3CCCC3)c(C(F)(F)F)c2)c1, which Ki [1] is on record?
The Ki was 942 nM.

What about the IC50 [2] of the same compound?
Its IC50 is 28 nM.

And the Activity [3]?
Its Activity is -12%.

And the clearance [4]?
Its clearance is 109 µL/min/mg.

What about the Cmax [5] of the same compound?
The Cmax was 590 ng/mL.

What about the Vd [6] of the same compound?
The Vd was 3.7 L/kg.

And the Kp [7]?
The Kp was 0.5.

What about the inhibition [8] of the same compound?
Its inhibition is 42%.

And the inhibition [9]?
Its inhibition is 28%.

What about the inhibition [10] of the same compound?
Its inhibition is -5%.

And the inhibition [11]?
The inhibition was 4%.

And the inhibition [12]?
The inhibition was -1%.

What about the inhibition [13] of the same compound?
Its inhibition is 4%.

What about the inhibition at 10 µM [14] of the same compound?
The inhibition at 10 µM was 39%.

And the inhibition [15]?
The inhibition was 54%.

And the inhibition [16]?
Its inhibition is -2%.

What about the inhibition [17] of the same compound?
Its inhibition is 6%.

What about the inhibition [18] of the same compound?
The inhibition was 0%.

What about the inhibition [19] of the same compound?
The inhibition was 10%.

And the inhibition [20]?
Its inhibition is 57%.

And the inhibition [21]?
The inhibition was 38%.

And the inhibition [22]?
The inhibition was 2%.

And the inhibition [23]?
The inhibition was 4%.

What about the inhibition [24] of the same compound?
Its inhibition is 23%.

And the inhibition [25]?
Its inhibition is 8%.

And the inhibition [26]?
Its inhibition is 80%.

And the inhibition [27]?
The inhibition was 53%.

What about the inhibition [28] of the same compound?
The inhibition was 21%.

And the inhibition [29]?
The inhibition was 7%.

And the inhibition [30]?
Its inhibition is 10%.

What about the inhibition [31] of the same compound?
Its inhibition is 7%.

What about the inhibition [32] of the same compound?
Its inhibition is 16%.

What about the inhibition [33] of the same compound?
The inhibition was -3%.

What about the inhibition [34] of the same compound?
The inhibition was 0%.

And the inhibition [35]?
The inhibition was 63%.

And the inhibition [36]?
Its inhibition is -7%.
